Common to all, as to format: functional
For assay [1], the species on record is Mus musculus. Put plainly: Compound was tested for the immunomodulatory activity in vitro expressed as stimulation index by lymphocyte transformation test at 1 ug/mL. The essentials: (§1)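 Normal Swiss mouse splenocytes, RBCs lysed with 0.83% NH4Cl in 10 mM Tris pH 7.2, held at 5x10⁶ cells/ml in RPMI with 10% FCS. Cells cultured 72 h at 37°C in CO₂ with PHA-P mitogen and peptide (10, 1, 0.1, 0.01 µg/ml), then [³H]thymidine pulse and 18 h further incubation. Read as DPM ratio to untreated wells; triplicate runs, ±SD.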

The species entered for assay [2] is Mus musculus. Put plainly: Compound was tested for the immunomodulatory activity in vitro expressed as stimulation index by mixed lymphocyte reaction at 10 ug/mL.
For assay [3], the species on record is Mus musculus. Put plainly: Compound was tested for the immunomodulatory activity in vitro expressed as stimulation index by lymphocyte transformation test at 0.01 ug/mL. The method, boiled down: as §1
The species named for assay [4] is Mus musculus. The assay is described as follows: Compound was tested for the immunomodulatory activity in vitro expressed as stimulation index by lymphocyte transformation test at 0.1 ug/mL. The essentials:
as §1

The species named for assay [5] is Mus musculus. The assay is described as follows: Compound was tested for the immunomodulatory activity in vitro expressed as stimulation index by mixed lymphocyte reaction at 0.1 ug/mL.
The species entered for assay [6] is Mus musculus. The assay is described as follows: Compound was tested for the immunomodulatory activity in vitro expressed as stimulation index by mixed lymphocyte reaction at 1 ug/mL.
The species entered for assay [7] is Mus musculus. The assay is described as follows: Compound was tested for the immunomodulatory activity in vitro expressed as stimulation index by lymphocyte transformation test at 10 ug/mL. The essentials: as §1
The species entered for assay [8] is Mus musculus. Put plainly: Compound was tested for the immunomodulatory activity in vitro expressed as stimulation index by mixed lymphocyte reaction 1 ug/mL.
For assay [9], the species on record is Mus musculus. The assay is described as follows: Compound was tested for the immunomodulatory activity in vitro expressed as stimulation index by mixed lymphocyte reaction (MLR) at 10 ug/mL.

Non-standard residues stand in square brackets, D forms with d. Residues, ends and D or L forms follow the SMILES beside them. Ac5c = NC1(C(=O)O)CCCC1; GABA = NCCCC(=O)O

Consider `CC[C@H](C)[C@H](NC(=O)[C@@H]1CCCN1C(=O)[C@H](CCC(=O)O)NC(=O)[C@@H](N)C(C)C)C(=O)N1CCC[C@H]1C(=O)N[C@@H](Cc1ccc(O)cc1)C(=O)O`, for which the Stimulation index turned out to be 1.5 in [1]; 0.9 in assay [2]; 1.27 in assay [3]; 1.43 in assay [4]; 1 in assay [5]; 0.9 in [6]. The Stimulation index in assay [7] was 1.45.

Turning to `CC[C@@H](C)[C@@H](NC(=O)[C@@H]1CCCN1C(=O)[C@H](CCC(=O)O)NC(=O)[C@@H](N)C(C)C)C(=O)N1CCC[C@H]1C(=O)N[C@H](Cc1ccc(O)cc1)C(=O)O`, the Stimulation index in [1] is 1.22; in assay [2] it was 0.77; in assay [3], 0.82; in [4] it was 1.08; in assay [5] it was 0.93; in [8] it was 0.75. In [7], the Stimulation index is on record as 1.18.

For `CC[C@@H](C)[C@@H](NC(=O)[C@@H]1CCCN1C(=O)[C@@H](CCC(=O)O)NC(=O)[C@H](C)N)C(=O)N1CCC[C@H]1C(=O)N[C@H](Cc1ccc(O)cc1)C(=O)O`, the Stimulation index came to 1.4 in assay [1]; 0.72 in [2]; 1.17 in assay [3]; 1.57 in [4]; 0.74 in [5]; 0.82 in assay [6]. Further, in assay [7], the Stimulation index is on record as 1.22.

As to `CC[C@@H](C)[C@@H](NC(=O)[C@@H]1CCCN1C(=O)[C@H](CCC(=O)O)NC(=O)[C@H](C)N)C(=O)N1CCC[C@H]1C(=O)N[C@H](Cc1ccc(O)cc1)C(=O)O`, the Stimulation index in assay [1] is on record as 1.3; in assay [2], 0.75; in assay [3] it was 1.32; in [4], 1.27; in assay [5], 0.84; in assay [6] it was 0.89. Also, in assay [7], the Stimulation index is on record as 1.32.

Regarding `CC[C@H](C)[C@H](NC(=O)C1(NC(=O)[C@H](CCC(=O)O)NC(=O)[C@@H](N)C(C)C)CCCC1)C(=O)N1CCC[C@H]1C(=O)N[C@@H](Cc1ccc(O)cc1)C(=O)O` (H-VE[Ac5c]IPY-OH), the Stimulation index is reported as 1.09 in assay [1]; 0.62 in assay [2]; 0.69 in [3]; 0.7 in assay [4]; 0.65 in assay [5]; 0.86 in assay [6]. This molecule also came in with a Stimulation index in assay [7] of 1.1.

For `CC[C@H](C)[C@H](NC(=O)CNC(=O)CNC(=O)[C@@H](N)C(C)C)C(=O)N1CCC[C@H]1C(=O)N[C@@H](Cc1ccc(O)cc1)C(=O)O` (H-VGGIPY-OH), the Stimulation index in assay [1] is given as 1.15; in [2] it was 0.88; in assay [3], 0.93; in assay [4], 1.03; in [5], 0.66; in assay [6], 0.95. In addition, the Stimulation index in [7] is 1.22.

On to `CC[C@H](C)[C@H](NC(=O)CCCNC(=O)[C@@H](N)C(C)C)C(=O)N1CCC[C@H]1C(=O)N[C@@H](Cc1ccc(O)cc1)C(=O)O` (H-V[GABA]IPY-OH), for which the Stimulation index was found to be 0.69 in assay [1]; 0.55 in assay [3]; 0.74 in assay [9]; 0.73 in assay [4]; 0.67 in assay [5]; 0.77 in assay [6]. Besides, in assay [7], the Stimulation index was 0.88.

For the origin of these results see ChEMBL document CHEMBL1130743, “Immunosuppressant activity in human beta-casein fragment analogs” (1998).
